Measurements from ChEMBL document CHEMBL1131182, “Anti-AIDS agents. 34. Synthesis and structure-activity relationships of betulin derivatives as anti-HIV agents” (J Med Chem, 1998).

Tests used:
[1] = Therapeutic Index is the […] of the IC50 to that of EC50; format: cell-based; conditions: human, H9 cells; read-out: TI
H9 [2] = assay: Anti-HIV activity against acutely infected H9 lymphocytes. Activity expressed as concentration of compound able to suppress HIV replication by 50%.; format: functional, cell-based; conditions: Homo sapiens
Method in brief: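 H9 cells (RPMI 1640, 10% FCS, L-glutamine, 37 °C, 5% CO2, log phase) infected 1 h with HIV-1 IIIB at MOI 0.1-0.01, washed and plated at 4 × 10^5 cells/mL with DMSO-dissolved samples (screen 100, 20, 4, 0.8 µg/mL final, further dilutions for actives). After 4 days, supernatant p24 was measured by antigen-capture ELISA against a standard curve. EC50 is 50% suppression of replication; at least two experiments averaged.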

H9 [3] = assay: Anti-HIV activity against acutely infected H9 lymphocytes. Activity expressed as concentration of compound toxic to 50% of mock-infected H9 cells.; format: functional, cell-based; conditions: Homo sapiens
Method in brief: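 Uninfected H9 cells were exposed to DMSO-dissolved samples (screen 100, 20, 4, 0.8 µg/mL final) for 4 days at 37 °C, 5% CO2. Remaining cells were counted with a counter against medium-only controls. IC50 is the concentration toxic to 50% of mock-infected cells; at least two experiments averaged.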

Row | EC50 (H9 [2]) [µM] | SMILES | selectivity ratio [1] | IC50 (H9 [3]) [µM]
1 |  | C=C(C)[C@@H]1CC[C@]2(COC(=O)CC(C)(CC)CC(=O)O)CC[C@]3(C)[C@H](CC[C@@H]4[C@@]5(C)CC[C@H](OC(=O)CC(C)(CC)CC(=O)O)C(C)(C)[C@@H]5CC[C@]43C)[C@@H]12 (stereo partly specified) | 3480 | 
2 |  | C=C(C)[C@@H]1CC[C@]2(COC(=O)CC(C)(C)CC(=O)O)CC[C@]3(C)[C@H](CC[C@@H]4[C@@]5(C)CC[C@H](O)C(C)(C)[C@@H]5CC[C@]43C)[C@@H]12 | 7.8 | 
3 |  | CCC(C)(CC(=O)O)CC(=O)OC[C@]12CC[C@@H](C(C)C)[C@@H]1[C@H]1CC[C@@H]3[C@@]4(C)CC[C@H](OC(=O)CC(C)(CC)CC(=O)O)C(C)(C)[C@@H]4CC[C@@]3(C)[C@]1(C)CC2 (stereo partly specified) | 248 | 
4 |  | C=C(C)[C@@H]1CC[C@]2(C(=O)O)CC[C@]3(C)[C@H](CC[C@@H]4[C@@]5(C)CC[C@H](OC(=O)COCC(=O)O)C(C)(C)[C@@H]5CC[C@]43C)[C@@H]12 | 1170 | 
5 | 4.3 | C=C(C)[C@@H]1CC[C@]2(COC(=O)CC3(CC(=O)O)CCCC3)CC[C@]3(C)[C@H](CC[C@@H]4[C@@]5(C)CCC(=O)C(C)(C)[C@@H]5CC[C@]43C)[C@@H]12 | 3 | 12.8
6 |  | C=C(C)[C@@H]1CC[C@]2(COC(=O)CC(C)(C)CC(=O)O)CC[C@]3(C)[C@H](CC[C@@H]4[C@@]5(C)CC[C@H](OC(=O)CC(C)(C)CC(=O)O)C(C)(C)[C@@H]5CC[C@]43C)[C@@H]12 | 21500 | 
7 | 2.1 | C=C(C)[C@@H]1CC[C@]2(COC(=O)CC3(CC(=O)O)CCCC3)CC[C@]3(C)[C@H](CC[C@@H]4[C@@]5(C)CC[C@H](O)C(C)(C)[C@@H]5CC[C@]43C)[C@@H]12 | 6.1 | 13.3
8 |  | CC(C)[C@@H]1CC[C@]2(COC(=O)CC(C)(C)CC(=O)O)CC[C@]3(C)[C@H](CC[C@@H]4[C@@]5(C)CC[C@H](OC(=O)CC(C)(C)CC(=O)O)C(C)(C)[C@@H]5CC[C@]43C)[C@@H]12 | 2250 | 
9 | 3.8 | C=C(C)[C@@H]1CC[C@]2(COC(=O)CCCC(=O)O)CC[C@]3(C)[C@H](CC[C@@H]4[C@@]5(C)CC[C@H](OC(=O)CCCC(=O)O)C(C)(C)[C@@H]5CC[C@]43C)[C@@H]12 | 6.8 | 25.8
10 |  | C=C(C)[C@@H]1CC[C@]2(CO)CC[C@]3(C)[C@H](CC[C@@H]4[C@@]5(C)CC=CC(C)(C)[C@@H]5CC[C@]43C)[C@@H]12 | 2.7 | 
11 |  | C=C(C)[C@@H]1CC[C@]2(CO)CC[C@]3(C)[C@H](CC[C@@H]4[C@@]5(C)CC[C@H](O)C(C)(C)[C@@H]5CC[C@]43C)[C@@H]12 [BETULIN] | 1.9 | 
12 | 2.98 | C=C(C)[C@@H]1CC[C@]2(COC(=O)C34CC5CC(CC(C5)C3)C4)CC[C@]3(C)[C@H](CC[C@@H]4[C@@]5(C)CC[C@H](OC(=O)CC(C)(C)CC(=O)O)C(C)(C)[C@@H]5CC[C@]43C)[C@@H]12 | > 44.8 | > 134
13 |  | C=C(C)[C@@H]1CC[C@]2(COC(=O)CC(C)(C)CC(=O)O)CC[C@]3(C)[C@H](CC[C@@H]4[C@@]5(C)CCC(=O)C(C)(C)[C@@H]5CC[C@]43C)[C@@H]12 | 2.9 | 
14 |  | C=C(C)[C@@H]1CC[C@]2(C(=O)O)CC[C@]3(C)[C@H](CC[C@@H]4[C@@]5(C)CC[C@H](OC(=O)C(C)(C)CC(=O)O)C(C)(C)[C@@H]5CC[C@]43C)[C@@H]12 | 5.9 | 
15 | 0.059 | CC(CC(=O)O)CC(=O)OC[C@]12CC[C@@H](C(C)C)[C@@H]1[C@H]1CC[C@@H]3[C@@]4(C)CC[C@H](OC(=O)CC(C)CC(=O)O)C(C)(C)[C@@H]4CC[C@@]3(C)[C@]1(C)CC2 (stereo partly specified) | 325 | 19.2
16 | 0.0039 | C=C(C)[C@@H]1CC[C@]2(COC(=O)CC(C)CC(=O)O)CC[C@]3(C)[C@H](CC[C@@H]4[C@@]5(C)CC[C@H](OC(=O)CC(C)CC(=O)O)C(C)(C)[C@@H]5CC[C@]43C)[C@@H]12 (stereo partly specified) | 5310 | 20.7
17 | < 0.00035 | C=C(C)[C@@H]1CC[C@]2(C(=O)O)CC[C@]3(C)[C@H](CC[C@@H]4[C@@]5(C)CC[C@H](OC(=O)CC(C)(C)C(=O)O)C(C)(C)[C@@H]5CC[C@]43C)[C@@H]12 [BEVIRIMAT] | > 20000 | > 7
18 | 1.6 | CC(C)[C@@H]1CC[C@]2(COC(=O)CCCC(=O)O)CC[C@]3(C)[C@H](CC[C@@H]4[C@@]5(C)CC[C@H](OC(=O)CCCC(=O)O)C(C)(C)[C@@H]5CC[C@]43C)[C@@H]12 | 17 | 26.3
19 | 0.045 | C=C(COC(=O)CC(C)(C)CC(=O)O)[C@@H]1CC[C@]2(COC(=O)CC(C)(C)CC(=O)O)CC[C@]3(C)[C@H](CC[C@@H]4[C@@]5(C)CC[C@H](OC(=O)CC(C)(C)CC(=O)O)C(C)(C)[C@@H]5CC[C@]43C)[C@@H]12 | 389 | 17.5
20 | 0.57 | C=C(C)[C@@H]1CC[C@]2(CNC(=O)CC(C)(C)CC(=O)O)CC[C@]3(C)[C@H](CC[C@@H]4[C@@]5(C)CC[C@H](NC(=O)CC(C)(C)CC(=O)O)C(C)(C)[C@@H]5CC[C@]43C)[C@@H]12 | 36.6 | 20.6
21 | 4.7 | CC(C)[C@@H]1CC[C@]2(COC(=O)CCC(=O)O)CC[C@]3(C)[C@H](CC[C@@H]4[C@@]5(C)CC[C@H](OC(=O)CCC(=O)O)C(C)(C)[C@@H]5CC[C@]43C)[C@@H]12 | 6.2 | 28.8
22 | 8.5 | C=C(C)[C@@H]1CC[C@]2(COC(=O)CC3(CC(=O)O)CCCC3)CC[C@]3(C)[C@H](CC[C@@H]4[C@@]5(C)CC=CC(C)(C)[C@@H]5CC[C@]43C)[C@@H]12 | 4.3 | 36.2
23 |  | C=C(C)[C@@H]1CC[C@]2(COC(=O)CC3(CC(=O)O)CCCC3)CC[C@]3(C)[C@H](CC[C@@H]4[C@@]5(C)CC[C@H](OC(=O)CC6(CC(=O)O)CCCC6)C(C)(C)[C@@H]5CC[C@]43C)[C@@H]12 | 267 | 
24 | 4.57 | C=C(C)[C@@H]1CC[C@]2(/C=N/OC(=O)CC(C)(C)CC(=O)O)CC[C@]3(C)[C@H](CC[C@@H]4[C@@]5(C)CC/C(=N\OC(=O)CC(C)(C)CC(=O)O)C(C)(C)[C@@H]5CC[C@]43C)[C@@H]12 | 3.4 | 15.4
25 | 10.2 | C=C(COC(C)=O)[C@@H]1CC[C@]2(COC(C)=O)CC[C@]3(C)[C@H](CC[C@@H]4[C@@]5(C)CC[C@H](OC(C)=O)C(C)(C)[C@@H]5CC[C@]43C)[C@@H]12 | 2.5 | 25
26 |  | CC(C)[C@@H]1CC[C@]2(COC(=O)CC3(CC(=O)O)CCCC3)CC[C@]3(C)[C@H](CC[C@@H]4[C@@]5(C)CC[C@H](OC(=O)CC6(CC(=O)O)CCCC6)C(C)(C)[C@@H]5CC[C@]43C)[C@@H]12 | 37 | 
27 | 4.81 | C=C(C)[C@@H]1CC[C@]2(CNC(=O)CC3(CC(=O)O)CCCC3)CC[C@]3(C)[C@H](CC[C@@H]4[C@@]5(C)CC[C@H](NC(=O)CC6(CC(=O)O)CCCC6)C(C)(C)[C@@H]5CC[C@]43C)[C@@H]12 | 3.1 | 15
28 |  | C=C(C)[C@@H]1CC[C@]2(COC(=O)CC(C)(C)CC(=O)O)CC[C@]3(C)[C@H](CC[C@@H]4[C@@]5(C)CC=CC(C)(C)[C@@H]5CC[C@]43C)[C@@H]12 | 5.2 | 

Row | SMILES | EC50 (H9 [2]) [µM] | selectivity ratio [1] | IC50 (H9 [3]) [µM]
29 | C=C(CO)[C@@H]1CC[C@]2(CO)CC[C@]3(C)[C@H](CC[C@@H]4[C@@]5(C)CC[C@H](O)C(C)(C)[C@@H]5CC[C@]43C)[C@@H]12 [30-HYDROXY-BETULIN] | 50.8 | 2.8 | > 140
30 | C=C(C)[C@@H]1CC[C@]2(CO)CC[C@]3(C)[C@H](CC[C@@H]4[C@@]5(C)CC[C@@H](O)C(C)(C)[C@@H]5CC[C@]43C)[C@@H]12 [3-EPI-BETULIN] | 3.62 | 3.4 | 12.3
31 | C=C(C)[C@@H]1CC[C@]2(COC(C)=O)CC[C@]3(C)[C@H](CC[C@@H]4[C@@]5(C)CC[C@H](OC(C)=O)C(C)(C)[C@@H]5CC[C@]43C)[C@@H]12 [BETULIN DIACETATE] | > 190 | < 1 | > 190
32 | C=C(C)[C@@H]1CC[C@]2(COC(=O)CC(C)(C)CC(=O)O)CC[C@]3(C)[C@H](CC[C@@H]4[C@@]5(C)CC[C@@H](OC(=O)CC(C)(C)CC(=O)O)C(C)(C)[C@@H]5CC[C@]43C)[C@@H]12 | > 13.8 | < 2.4 | 33.6
33 | C=C(C)[C@@H]1CC[C@]2(/C=N/O)CC[C@]3(C)[C@H](CC[C@@H]4[C@@]5(C)CC/C(=N\O)C(C)(C)[C@@H]5CC[C@]43C)[C@@H]12 [BETULIN-3,28-DIOXIME] | 1.07 | 5.1 | 5.47
34 | C=C(C)[C@@H]1CC[C@]2(C=O)CC[C@]3(C)[C@H](CC[C@@H]4[C@@]5(C)CCC(=O)C(C)(C)[C@@H]5CC[C@]43C)[C@@H]12 [BETULONAL] | 45.6 | 1.1 | 49
